{
  "source": "ChEMBL document CHEMBL1124181",
  "about": "“Imidazo[1,2-a]pyrimidines and imidazo[1,2-a]pyrazines: the role of nitrogen position in inotropic activity” (1988)",
  "key": {"[1]": {"organism": "Felis catus", "test": "Inotropic activity in cat papillary muscle at 10e-5 M expressed as percent of control", "assay_type": "functional", "summary_of_the_method": "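Isolated-tissue bath preparation with contractions recorded on a polygraph. Compounds were dissolved in DMSO and added cumulatively, each concentration being allowed to produce its maximal response before the next higher one was added.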"}, "[2]": {"system": "Canis familiaris", "test": "Tested in anesthetized dog for its inotropic activity after intravenous administration", "assay_type": "functional", "conditions": "Canis lupus familiaris", "summary_of_the_method": "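Mongrel dogs of either sex (7-14 kg), anesthetized with sodium pentobarbital (35 mg/kg iv). Dosing was via a femoral vein cannula. Contractility was measured by a Walton-Brodie strain-gauge arch on the right ventricle (tension 50 g); heart rate by cardiometer; lead II ECG. Doses of 0.01 to 8.0 mg/kg iv were given in increasing steps at 5-min intervals. Peak responses are reported as mean ± SEM (n = 4) or mean ± range (n = 2).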"}},
  "data": [
    {"smiles": "COc1ccc(-c2nc3ccc[nH]c-3n2)c(OC)c1", "values": [
      {"measurement": "Inotropic activity (% of control)", "setting": "[1]", "result": 146, "unit": "%"}
    ]},
    {"smiles": "COc1cc([S+](C)[O-])ccc1-c1nc2cccnc2[nH]1", "note": "(stereo not drawn) [SULMAZOLE]", "values": [
      {"measurement": "Inotropic activity (% of control)", "setting": "[1]", "result": 112, "unit": "%"}
    ]},
    {"smiles": "COc1ccc(-c2cn3cnccc3n2)c(OC)c1", "values": [
      {"measurement": "Inotropic activity (% of control)", "setting": "[1]", "result": 114, "unit": "%"}
    ]},
    {"smiles": "COc1ccc(-c2cn3nccnc3n2)c(OC)c1", "values": [
      {"measurement": "Inotropic activity (% of control)", "setting": "[1]", "result": 130, "unit": "%"}
    ]},
    {"smiles": "COc1ccc(-c2cn3ccccc3n2)c(OC)c1", "values": [
      {"measurement": "Inotropic activity (% of control)", "setting": "[1]", "result": 98, "unit": "%"}
    ]},
    {"smiles": "COc1cc(S(C)(=O)=O)ccc1-c1cn2ccncc2n1", "values": [
      {"measurement": "Inotropic activity (% of control)", "setting": "[1]", "result": 180, "unit": "%"},
      {"measurement": "ED50", "setting": "[2]", "result": 0.02, "unit": "mg/kg"}
    ]},
    {"smiles": "COc1cc([S+](C)[O-])ccc1-c1cn2ccncc2n1", "note": "(stereo not drawn)", "values": [
      {"measurement": "Inotropic activity (% of control)", "setting": "[1]", "result": 161, "unit": "%"},
      {"measurement": "ED50", "setting": "[2]", "result": 0.1, "unit": "mg/kg"}
    ]},
    {"smiles": "COc1ccc(-c2cn3cccnc3n2)c(OC)c1", "values": [
      {"measurement": "Inotropic activity (% of control)", "setting": "[1]", "result": 136, "unit": "%"}
    ]},
    {"smiles": "COc1cc([S+](C)[O-])ccc1-c1nc2cnccc2[nH]1", "note": "(stereo not drawn) [ISOMAZOLE]", "values": [
      {"measurement": "Inotropic activity (% of control)", "setting": "[1]", "result": 172, "unit": "%"},
      {"measurement": "ED50", "setting": "[2]", "result": 0.03, "unit": "mg/kg"}
    ]},
    {"smiles": "COc1ccc(-c2cn3ccncc3n2)c(OC)c1", "values": [
      {"measurement": "Inotropic activity (% of control)", "setting": "[1]", "result": 145, "unit": "%"},
      {"measurement": "ED50", "setting": "[2]", "result": 0.7, "unit": "mg/kg"}
    ]},
    {"smiles": "COc1ccc(-c2nc3cc[nH]cc-3n2)c(OC)c1", "values": [
      {"measurement": "Inotropic activity (% of control)", "setting": "[1]", "result": 158, "unit": "%"},
      {"measurement": "ED50", "setting": "[2]", "result": 0.3, "unit": "mg/kg"}
    ]},
    {"smiles": "COc1cc(SC)ccc1-c1nc2cc[nH]cc-2n1", "values": [
      {"measurement": "Inotropic activity (% of control)", "setting": "[1]", "result": 143, "unit": "%"},
      {"measurement": "ED50", "setting": "[2]", "result": 0.2, "unit": "mg/kg"}
    ]},
    {"smiles": "COc1ccc(-c2cn3ncccc3n2)c(OC)c1", "values": [
      {"measurement": "Inotropic activity (% of control)", "setting": "[1]", "result": 115, "unit": "%"}
    ]},
    {"smiles": "COc1cc(S(C)(=O)=O)ccc1-c1nc2ccncc2[nH]1", "values": [
      {"measurement": "Inotropic activity (% of control)", "setting": "[1]", "result": 176, "unit": "%"},
      {"measurement": "ED50", "setting": "[2]", "result": 0.02, "unit": "mg/kg"}
    ]},
    {"smiles": "COc1cc(SC)ccc1-c1cn2ccncc2n1", "values": [
      {"measurement": "Inotropic activity (% of control)", "setting": "[1]", "result": 140, "unit": "%"},
      {"measurement": "ED50", "setting": "[2]", "result": 0.5, "unit": "mg/kg"}
    ]}
  ]
}
